Experimental data collected from several papers.
Pam: Peptidylglycine alpha-amidating monooxygenase (Pam, Rattus norvegicus, UniProt P14925)
ADRA2A: Alpha-2A adrenergic receptor (ADRA2A, Homo sapiens, UniProt P08913)
OPRD1: Delta-type opioid receptor (OPRD1, Homo sapiens, UniProt P41143)
CA2: Carbonic anhydrase 2 (CA2, Homo sapiens, UniProt P00918)
CA1: Carbonic anhydrase 1 (CA1, Homo sapiens, UniProt P00915)
Sigmar1: Sigma non-opioid intracellular receptor 1 (Sigmar1, Rattus norvegicus, UniProt Q9R0C9)
SNCA fibril: Alpha-synuclein, fibril (SNCA, Homo sapiens, UniProt P37840)

Compound | target | assay | setting | Ki
O=C(O)/C=C/c1c[nH]cn1 | Pam | enzyme activity, inhibitor | pH 6 | 10000 µM
Nc1ccnc2ccccc12 | ADRA2A | ligand displacement, radioligand | cell membranes | 5.6 µM
CCCCN1CCC(COC(=O)c2ccc(N)c(OCF)c2)CC1 | OPRD1 | cell-free assay, radioligand |  | > 10 µM
NS(=O)(=O)c1nnc(NC(=O)CC2CCCC2)s1 | CA2 | enzyme activity, inhibitor |  | 0.0194 µM
CNc1nc(C#Cc2ccc(Cl)s2)nc2c1ncn2[C@@H]1O[C@H](C(=O)OC)[C@@H](O)[C@H]1O | OPRD1 | ligand displacement, radioligand |  | > 10 µM
NS(=O)(=O)c1ccc(-n2nccc2-c2ccc(N3CCOCC3)cc2)cc1 | CA1 | enzyme activity, inhibitor, stopped-flow |  | > 100 µM
CNC(=O)[C@@]12C[C@@H]1[C@@H](n1cnc3c(NCCC(F)(F)F)nc(C#Cc4ccc(Cl)s4)nc31)[C@H](O)[C@@H]2O | OPRD1 | ligand displacement, radioligand |  | > 10 µM
C[C@H]1Oc2cc(cnc2N)-c2c(nn(C)c2C#N)CN(C)C(=O)c2ccc(F)cc21 | Protein-tyrosine kinase 2-beta (PTK2B, Homo sapiens, UniProt Q14289) | cell-free assay | lysate | 0.0655 µM
NS(=O)(=O)c1ccc(C(F)(F)F)cc1 | CA2 | enzyme activity, inhibitor, absorbance |  | ~0.23 µM
CNc1nc(C#Cc2ccc(Cl)s2)nc2c1ncn2[C@H]1[C@H](O)[C@H](O)[C@]2(C(=O)OC)C[C@H]12 | OPRD1 | ligand displacement, radioligand |  | > 10 µM
CN1CCN(c2ccc(-c3ccnn3-c3ccc(S(N)(=O)=O)cc3)cc2)CC1 | CA1 | enzyme activity, inhibitor, stopped-flow |  | > 100 µM
NS(=O)(=O)c1nnc(NC(=O)CC2CC2)s1 | CA1 | enzyme activity, inhibitor |  | 0.372 µM
COc1ccnc(Oc2ccc(-c3c(C)c(=O)[nH]c(=O)n3C)c(C)c2)c1C(F)(F)F | ADRA2A | ligand displacement, radioligand |  | 6.9 µM
CNC(=O)[C@@]12C[C@@H]1[C@@H](n1cnc3c(NC)nc(C#Cc4ccccc4Cl)nc31)[C@H](O)[C@@H]2O | OPRD1 | ligand displacement, radioligand |  | > 10 µM
O=C(CN(CCCCI)CCCN1CCN(C2CCCCC2)CC1)Nc1ccc(C(=O)c2ccccc2)cc1 | Sigmar1 | ligand displacement, radioligand | cell membranes | 0.172 µM
NS(=O)(=O)c1nnc(NC(=O)C2CC2)s1 | CA2 | enzyme activity, inhibitor |  | 0.0246 µM
O=C(O)C=Cc1ccc([N+](=O)[O-])cc1 | Pam | enzyme activity, inhibitor | pH 6 | 600 µM
CNc1nc2cc(OCCCCN3CCC(c4cccc(Cl)c4Cl)CC3)ccc2s1 | 5-hydroxytryptamine receptor 3A (HTR3A, Homo sapiens, UniProt P46098) | cell-free assay, radioligand |  | 0.37 µM

Compound | target | assay | setting | Ki
C#CCNCCCN1CCN(CCCNC(=O)c2ccc(C(=O)c3ccc([N+](=O)[O-])cc3)cc2)CC1 | Sigmar1 | ligand displacement, radioligand | cell membranes | 0.445 µM
CC(C)[C@@H](CC[C@@H](C)[C@H]1CC[C@H]2[C@@H]3[C@H](O)C[C@H]4C[C@@H](NCCCNCCCCNCCCN)CC[C@]4(C)[C@H]3CC[C@]12C)OS(=O)(=O)O | Receptor-type tyrosine-protein phosphatase F (Homo sapiens, UniProt P10586) | enzyme activity, inhibitor |  | 20 µM
C#CCN(CCCN1CCN(C2CCCCC2)CC1)Cc1ccc(C(=O)c2ccc([N+](=O)[O-])cc2)cc1 | Sigmar1 | ligand displacement, radioligand | cell membranes | 0.0298 µM
CCN(CC)Cc1cc(Nc2ccnc3cc(Cl)ccc23)ccc1O | NAD(P)H dehydrogenase [quinone] 1 (NQO1, Homo sapiens, UniProt P15559) | enzyme activity, inhibitor, absorbance |  | > 100 µM
NS(=O)(=O)c1nnc(NC(=O)C2CCCC2)s1 | CA2 | enzyme activity, inhibitor |  | 0.0262 µM
CNc1nc(C#Cc2ccc(Cl)s2)nc2c1ncn2[C@H]1[C@H](O)[C@H](O)[C@]2(C(=O)OCCC3CCCCC3)C[C@H]12 | OPRD1 | ligand displacement, radioligand |  | > 10 µM
C#CCN(CCCN1CCN(C2CCCCC2)CC1)c1ccc(C(=O)c2ccccc2)cc1 | Sigmar1 | ligand displacement, radioligand | cell membranes | 0.652 µM
CC1CCC(C(=O)Nc2nnc(S(N)(=O)=O)s2)CC1 (stereo not drawn) | CA1 | enzyme activity, inhibitor |  | 0.152 µM
C#CCNCc1ccc(C(=O)c2ccc([N+](=O)[O-])cc2)cc1 | Sigmar1 | ligand displacement, radioligand | cell membranes | 0.12 µM
CNC(=O)[C@@]12C[C@@H]1[C@@H](n1cnc3c(NCc4cccc(Cl)c4)nc(Cl)nc31)[C@H](O)[C@@H]2O | OPRD1 | ligand displacement, radioligand |  | > 10 µM
NS(=O)(=O)c1nnc(NC(=O)CC2CCC2)s1 | CA2 | enzyme activity, inhibitor |  | 0.0049 µM
NS(=O)(=O)c1ccc(-n2nccc2-c2ccc(N3CCCCC3)cc2)cc1 | CA1 | enzyme activity, inhibitor, stopped-flow |  | > 100 µM
CCNc1nc(C#Cc2ccccc2)nc2c1ncn2[C@H]1[C@H](O)[C@H](O)[C@@H]2C[C@@H]21 | OPRD1 | ligand displacement, radioligand |  | > 10 µM
COc1ccc(C(=O)Nc2ccc(N3C4CCC3CN(c3cnc5ccccc5c3)C4)cc2)cc1 | SNCA fibril | ligand displacement, radioligand |  | 0.108 µM
CN(C)c1ccc(C=CC(=O)O)cc1 | Pam | enzyme activity, inhibitor | pH 6 | 3000 µM
COc1cc2c(cc1OC)CN(CCCNC(=O)c1ccc(C(=O)c3ccc([N+](=O)[O-])cc3)cc1)CC2 | Sigmar1 | ligand displacement, radioligand | cell membranes | > 10 µM
CNC(=O)[C@H]1O[C@@H](n2cnc3c(NC)nc(C#Cc4ccc(Cl)s4)nc32)[C@H](O)[C@@H]1O | OPRD1 | ligand displacement, radioligand |  | > 10 µM
COc1ccc(C(=O)Nc2ccc(N3CCCN(c4ccccn4)CC3)cn2)cc1 | SNCA fibril | ligand displacement, radioligand |  | 0.185 µM
